Experimental data: ChEMBL document CHEMBL1177760, “Antioxidative activities of histidine containing caffeic acid-dipeptides” (Bioorg Med Chem Lett, 2010)

Assays:
[1] = Antioxidant activity against lipid peroxidation at 90 uM after 10 hrs by ferric thiocyanate method relative to control; assay type: functional
In short: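 Linoleic acid (>99%) emulsified with Tween 20, biphasic autoxidation system; each antioxidant at 90 µM final, held at 50 °C in the dark; lipid peroxidation read by ferric thiocyanate absorbance at 10 h, expressed as percent inhibition (%Pi) against untreated control; triplicate, mean ± standard error.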

[2] = system: Radical scavenging activity; assay: Antioxidant activity assessed as DPPH free radical scavenging activity at 25 uM after 20 mins relative to control; assay type: functional
In short: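 DPPH radical scavenging run in methanol and in acetate-buffered (pH 5.5) methanol; antioxidant:DPPH molar ratio 0.25; triplicate, repeated five times; mean ± standard error.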

[3] = molecular target: Xanthine dehydrogenase/oxidase (Homo sapiens, UniProt P47989); assay: Inhibition of xanthine oxidase after 15 mins; conditions: 0.25 h
In short: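 Xanthine oxidase inhibition with test agent at 0.1 mM; triplicate, mean ± standard error.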

Sequence of Xanthine dehydrogenase/oxidase (P47989 whole entry): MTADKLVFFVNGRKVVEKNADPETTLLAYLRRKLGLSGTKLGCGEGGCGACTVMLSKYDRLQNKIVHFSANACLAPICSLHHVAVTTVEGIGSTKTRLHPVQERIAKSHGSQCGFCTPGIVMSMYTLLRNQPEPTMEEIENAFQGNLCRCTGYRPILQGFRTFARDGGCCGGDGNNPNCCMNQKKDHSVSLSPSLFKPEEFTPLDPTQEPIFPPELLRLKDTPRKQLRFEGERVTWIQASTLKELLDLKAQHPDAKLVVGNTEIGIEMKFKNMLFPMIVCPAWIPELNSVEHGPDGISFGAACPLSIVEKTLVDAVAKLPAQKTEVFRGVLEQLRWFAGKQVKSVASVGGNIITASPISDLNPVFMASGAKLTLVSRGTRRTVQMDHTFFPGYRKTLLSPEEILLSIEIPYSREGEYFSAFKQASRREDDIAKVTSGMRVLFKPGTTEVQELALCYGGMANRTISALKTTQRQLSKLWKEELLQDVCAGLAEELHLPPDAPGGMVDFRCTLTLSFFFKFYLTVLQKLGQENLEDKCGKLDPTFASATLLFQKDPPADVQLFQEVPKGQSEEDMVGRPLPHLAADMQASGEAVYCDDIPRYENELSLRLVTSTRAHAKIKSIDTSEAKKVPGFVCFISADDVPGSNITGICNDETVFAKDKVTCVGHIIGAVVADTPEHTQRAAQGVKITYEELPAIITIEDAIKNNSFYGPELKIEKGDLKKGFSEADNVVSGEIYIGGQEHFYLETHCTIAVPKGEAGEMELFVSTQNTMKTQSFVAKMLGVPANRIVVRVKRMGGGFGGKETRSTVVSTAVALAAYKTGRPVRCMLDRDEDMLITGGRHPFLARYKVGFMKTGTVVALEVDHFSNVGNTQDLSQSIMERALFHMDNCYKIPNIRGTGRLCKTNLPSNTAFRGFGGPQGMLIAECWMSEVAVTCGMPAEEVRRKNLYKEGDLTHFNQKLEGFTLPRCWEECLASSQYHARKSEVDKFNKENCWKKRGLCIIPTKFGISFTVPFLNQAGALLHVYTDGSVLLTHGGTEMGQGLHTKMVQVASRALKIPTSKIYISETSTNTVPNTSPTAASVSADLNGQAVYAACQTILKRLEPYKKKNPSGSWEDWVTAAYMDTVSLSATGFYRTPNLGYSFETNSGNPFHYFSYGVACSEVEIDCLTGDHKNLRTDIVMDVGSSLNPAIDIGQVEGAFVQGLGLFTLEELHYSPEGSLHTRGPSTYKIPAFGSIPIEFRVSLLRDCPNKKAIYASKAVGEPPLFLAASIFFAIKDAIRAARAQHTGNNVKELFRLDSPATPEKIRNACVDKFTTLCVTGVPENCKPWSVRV

Row | Structure (SMILES) | Activity [1] [%] | Activity [2] [%] | inhibition (INH) [3] [%]
1 | C[C@H](NC(=O)[C@H](Cc1cnc[nH]1)NC(=O)/C=C/c1ccc(O)c(O)c1)C(N)=O | 66 |  | 
2 | NCCCC[C@H](NC(=O)/C=C/c1ccc(O)c(O)c1)C(=O)N[C@@H](Cc1cnc[nH]1)C(N)=O | 84 | 65 | 
3 | NC(=O)[C@@H]1CCCN1C(=O)[C@H](Cc1cnc[nH]1)NC(=O)/C=C/c1ccc(O)c(O)c1 | 61 |  | 
4 | NC(=O)[C@H](Cc1cnc[nH]1)NC(=O)CCNC(=O)/C=C/c1ccc(O)c(O)c1 | 64 | 70 | 
5 | NC(=O)[C@H](CO)NC(=O)[C@H](Cc1cnc[nH]1)NC(=O)/C=C/c1ccc(O)c(O)c1 | 71 |  | 
6 | NC(=O)[C@H](Cc1cnc[nH]1)NC(=O)[C@@H]1CCCN1C(=O)/C=C/c1ccc(O)c(O)c1 | 87 | 71 | 52
7 | NC(=O)[C@H](Cc1cnc[nH]1)NC(=O)[C@H](CO)NC(=O)/C=C/c1ccc(O)c(O)c1 | 83 |  | 
8 | NC(=O)[C@H](Cc1cnc[nH]1)NC(=O)[C@H](CS)NC(=O)/C=C/c1ccc(O)c(O)c1 | 84 |  | 
9 | NC(=O)CCNC(=O)[C@H](Cc1cnc[nH]1)NC(=O)/C=C/c1ccc(O)c(O)c1 | 71 |  | 
10 | C[C@H](NC(=O)/C=C/c1ccc(O)c(O)c1)C(=O)N[C@@H](Cc1cnc[nH]1)C(N)=O | 84 |  | 
11 | NC(=O)[C@H](Cc1ccccc1)NC(=O)[C@H](Cc1cnc[nH]1)NC(=O)/C=C/c1ccc(O)c(O)c1 | 72 |  | 
12 | NC(=O)[C@H](CC(=O)O)NC(=O)[C@H](Cc1cnc[nH]1)NC(=O)/C=C/c1ccc(O)c(O)c1 | 73 | 49 | 
13 | NCCCC[C@H](NC(=O)[C@H](Cc1cnc[nH]1)NC(=O)/C=C/c1ccc(O)c(O)c1)C(N)=O | 76 | 54 | 
14 | NC(=O)[C@H](Cc1ccccc1)NC(=O)/C=C/c1ccc(O)c(O)c1 | 73 | 51 | 
15 | NC(=O)[C@H](Cc1cnc[nH]1)NC(=O)[C@H](Cc1ccccc1)NC(=O)/C=C/c1ccc(O)c(O)c1 | 80 | 59 | 
16 | COc1ccc(O)c(C(C)(C)C)c1.COc1ccc(O)cc1C(C)(C)C | 86 | 62 | 
17 | NC(=O)[C@H](Cc1cnc[nH]1)NC(=O)[C@H](CC(=O)O)NC(=O)/C=C/c1ccc(O)c(O)c1 | 82 | 52 | 
18 | NC(=O)[C@H](CS)NC(=O)[C@H](Cc1cnc[nH]1)NC(=O)/C=C/c1ccc(O)c(O)c1 | 79 |  | 
19 | NC(=O)[C@H](Cc1cnc[nH]1)NC(=O)[C@H](Cc1cnc[nH]1)NC(=O)/C=C/c1ccc(O)c(O)c1 | 80 |  | 
20 | O=C(O)/C=C/c1ccc(O)c(O)c1 |  | 47 | 
